Tested on: Fibroblast
Assay: Multiplex assay against human fibroblast
Assay type: toxicity, cell-based
Method in brief: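 Cells were classed with CellPathfinder machine-learning gating, first as Hoechst high-intensity objects or normal cells, then (normal cells) as healthy, pyknosed or fragmented nuclei, and finally (pyknosed cells) as mitotic or apoptotic. Staining of live cells at seeding used Hoechst33342, BioTracker Green Microtubule Cytoskeleton Dye, MitoTracker Red and Annexin V Alexa Fluor 680, with imaging on a CQ1 microscope at 37°C and 5% CO2 after compound addition. Tubulin, mitochondrial-mass and membrane-permeability phenotypes are per cents of healthy-nucleus cells.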

[1] = 12 h, 1 µM, compound concentration 1 uM, replicate 1
[2] = 12 h, 1 µM, compound concentration 1 uM, replicate 2
[3] = 12 h, 10 µM, compound concentration 10 uM, replicate 1
[4] = 12 h, 10 µM, compound concentration 10 uM, replicate 2
[5] = 24 h, 1 µM, compound concentration 1 uM, replicate 1
[6] = 24 h, 1 µM, compound concentration 1 uM, replicate 2
[7] = 24 h, 10 µM, compound concentration 10 uM, replicate 1
[8] = 24 h, 10 µM, compound concentration 10 uM, replicate 2
[9] = 48 h, 1 µM, compound concentration 1 uM, replicate 1
[10] = 48 h, 1 µM, compound concentration 1 uM, replicate 2
[11] = 48 h, 10 µM, compound concentration 10 uM, replicate 1
[12] = 48 h, 10 µM, compound concentration 10 uM, replicate 2

For `CCn1c(-c2nc3cc(C(=O)N4CCCC(N)C4)ccc3n2C)cc2ccccc21.Cl` (stereo unspecified), the “Population Apoptotic (%)” value [1] was 63%, the “Population Fragmented Nuclei (%)” value [1] was 17% and the “Population Healthy Nuclei (%)” value [1] was 67%. The “Population Hoechst High Intensity Objects (%)” value [1] was 3%, the “Population Membrane Permeable-Phenotype (%)” value [1] was 0% and the “Population Mitochondria Different-Phenotype (%)” value [1] was 4%. The “Population Mitotic Cells (%)” value [1] was 36%, the “Population Normal (%)” value [1] was 96% and the “Population Pyknosed Nuclei (%)” value [1] was 15%. The “Population Tubulin-Different-Phenotype (%)” value [1] was 27%, the “Total Cell Count” value [1] was 128 and the “Population Apoptotic (%)” value [2] was 32%. The “Population Fragmented Nuclei (%)” value [2] was 21%, the “Population Healthy Nuclei (%)” value [2] was 54% and the “Population Hoechst High Intensity Objects (%)” value [2] was 5%. For the same compound, the “Population Membrane Permeable-Phenotype (%)” value [2] was 2%, the “Population Mitochondria Different-Phenotype (%)” value [2] was 17% and the “Population Mitotic Cells (%)” value [2] was 67%. For the same compound, the “Population Normal (%)” value [2] was 94%, the “Population Pyknosed Nuclei (%)” value [2] was 23% and the “Population Tubulin-Different-Phenotype (%)” value [2] was 41%. The “Total Cell Count” value [2] was 167, the “Population Apoptotic (%)” value [3] was 41% and the “Population Fragmented Nuclei (%)” value [3] was 22%. The “Population Healthy Nuclei (%)” value [3] was 63%, the “Population Hoechst High Intensity Objects (%)” value [3] was 1% and the “Population Membrane Permeable-Phenotype (%)” value [3] was 0%. The “Population Mitochondria Different-Phenotype (%)” value [3] was 18%, the “Population Mitotic Cells (%)” value [3] was 58% and the “Population Normal (%)” value [3] was 98%. For the same compound, the “Population Pyknosed Nuclei (%)” value [3] was 14%, the “Population Tubulin-Different-Phenotype (%)” value [3] was 69% and the “Total Cell Count” value [3] was 221. For the same compound, the “Population Apoptotic (%)” value [4] was 38%, the “Population Fragmented Nuclei (%)” value [4] was 32% and the “Population Healthy Nuclei (%)” value [4] was 37%. For the same compound, the “Population Hoechst High Intensity Objects (%)” value [4] was 3%, the “Population Mitochondria Different-Phenotype (%)” value [4] was 19% and the “Population Mitotic Cells (%)” value [4] was 61%. The “Population Normal (%)” value [4] was 96%, the “Population Pyknosed Nuclei (%)” value [4] was 29% and the “Population Tubulin-Different-Phenotype (%)” value [4] was 80%. The “Total Cell Count” value [4] was 186, the “Population Apoptotic (%)” value [5] was 50% and the “Population Fragmented Nuclei (%)” value [5] was 22%. For the same compound, the “Population Healthy Nuclei (%)” value [5] was 68%, the “Population Hoechst High Intensity Objects (%)” value [5] was 0% and the “Population Membrane Permeable-Phenotype (%)” value [5] was 0%. The “Population Mitochondria Different-Phenotype (%)” value [5] was 5%, the “Population Mitotic Cells (%)” value [5] was 50% and the “Population Normal (%)” value [5] was 99%. The “Population Pyknosed Nuclei (%)” value [5] was 9%, the “Population Tubulin-Different-Phenotype (%)” value [5] was 30% and the “Total Cell Count” value [5] was 127. The “Population Apoptotic (%)” value [6] was 55%, the “Population Fragmented Nuclei (%)” value [6] was 27% and the “Population Healthy Nuclei (%)” value [6] was 54%. The “Population Hoechst High Intensity Objects (%)” value [6] was 9%, the “Population Membrane Permeable-Phenotype (%)” value [6] was 3% and the “Population Mitochondria Different-Phenotype (%)” value [6] was 20%. For the same compound, the “Population Mitotic Cells (%)” value [6] was 44%, the “Population Normal (%)” value [6] was 90% and the “Population Pyknosed Nuclei (%)” value [6] was 17%. For the same compound, the “Population Tubulin-Different-Phenotype (%)” value [6] was 41%, the “Total Cell Count” value [6] was 184 and the “Population Apoptotic (%)” value [7] was 70%. For the same compound, the “Population Fragmented Nuclei (%)” value [7] was 22%, the “Population Healthy Nuclei (%)” value [7] was 66% and the “Population Hoechst High Intensity Objects (%)” value [7] was 3%. For the same compound, the “Population Membrane Permeable-Phenotype (%)” value [7] was 0%, the “Population Mitochondria Different-Phenotype (%)” value [7] was 22% and the “Population Mitotic Cells (%)” value [7] was 29%. The “Population Normal (%)” value [7] was 96%, the “Population Pyknosed Nuclei (%)” value [7] was 10% and the “Population Tubulin-Different-Phenotype (%)” value [7] was 76%. The “Total Cell Count” value [7] was 231, the “Population Apoptotic (%)” value [8] was 59% and the “Population Fragmented Nuclei (%)” value [8] was 30%. For the same compound, the “Population Healthy Nuclei (%)” value [8] was 46%, the “Population Hoechst High Intensity Objects (%)” value [8] was 4% and the “Population Membrane Permeable-Phenotype (%)” value [8] was 2%. For the same compound, the “Population Mitochondria Different-Phenotype (%)” value [8] was 32%, the “Population Mitotic Cells (%)” value [8] was 40% and the “Population Normal (%)” value [8] was 95%. The “Population Pyknosed Nuclei (%)” value [8] was 23%, the “Population Tubulin-Different-Phenotype (%)” value [8] was 82% and the “Total Cell Count” value [8] was 189. The “Population Apoptotic (%)” value [9] was 66%, the “Population Fragmented Nuclei (%)” value [9] was 23% and the “Population Healthy Nuclei (%)” value [9] was 67%. The “Population Hoechst High Intensity Objects (%)” value [9] was 2%, the “Population Membrane Permeable-Phenotype (%)” value [9] was 1% and the “Population Mitochondria Different-Phenotype (%)” value [9] was 3%. For the same compound, the “Population Mitotic Cells (%)” value [9] was 33%, the “Population Normal (%)” value [9] was 97% and the “Population Pyknosed Nuclei (%)” value [9] was 8%. For the same compound, the “Population Tubulin-Different-Phenotype (%)” value [9] was 29%, the “Total Cell Count” value [9] was 137 and the “Population Apoptotic (%)” value [10] was 51%. The “Population Fragmented Nuclei (%)” value [10] was 32%, the “Population Healthy Nuclei (%)” value [10] was 51% and the “Population Hoechst High Intensity Objects (%)” value [10] was 5%. For the same compound, the “Population Membrane Permeable-Phenotype (%)” value [10] was 2%, the “Population Mitochondria Different-Phenotype (%)” value [10] was 23% and the “Population Mitotic Cells (%)” value [10] was 48%. For the same compound, the “Population Normal (%)” value [10] was 94%, the “Population Pyknosed Nuclei (%)” value [10] was 15% and the “Population Tubulin-Different-Phenotype (%)” value [10] was 49%. For the same compound, the “Total Cell Count” value [10] was 193, the “Population Apoptotic (%)” value [11] was 83% and the “Population Fragmented Nuclei (%)” value [11] was 19%. The “Population Healthy Nuclei (%)” value [11] was 72%, the “Population Hoechst High Intensity Objects (%)” value [11] was 3% and the “Population Membrane Permeable-Phenotype (%)” value [11] was 0%. The “Population Mitochondria Different-Phenotype (%)” value [11] was 22%, the “Population Mitotic Cells (%)” value [11] was 16% and the “Population Normal (%)” value [11] was 96%. The “Population Pyknosed Nuclei (%)” value [11] was 8%, the “Population Tubulin-Different-Phenotype (%)” value [11] was 85% and the “Total Cell Count” value [11] was 232. The “Population Apoptotic (%)” value [12] was 60%, the “Population Fragmented Nuclei (%)” value [12] was 33% and the “Population Healthy Nuclei (%)” value [12] was 57%. The “Population Mitochondria Different-Phenotype (%)” value [12] was 16%, the “Population Mitotic Cells (%)” value [12] was 40% and the “Total Cell Count” value [12] was 231.
